Source: publication PMC355911 (Journal of Insect Science, 2002)

Experiments:
CfEcR/CfUSP = target: T1, CfEcR/CfUSP (Choristoneura fumiferana, UniProt O77255); experiment: UV-irradiation of receptor complex with ligand, then [3H]ponasterone A binding; settings: ligand 100 nM, 350 nm for 20 min, [3H]ponA 2.55 nM
T1 sequence (O77255 1-541): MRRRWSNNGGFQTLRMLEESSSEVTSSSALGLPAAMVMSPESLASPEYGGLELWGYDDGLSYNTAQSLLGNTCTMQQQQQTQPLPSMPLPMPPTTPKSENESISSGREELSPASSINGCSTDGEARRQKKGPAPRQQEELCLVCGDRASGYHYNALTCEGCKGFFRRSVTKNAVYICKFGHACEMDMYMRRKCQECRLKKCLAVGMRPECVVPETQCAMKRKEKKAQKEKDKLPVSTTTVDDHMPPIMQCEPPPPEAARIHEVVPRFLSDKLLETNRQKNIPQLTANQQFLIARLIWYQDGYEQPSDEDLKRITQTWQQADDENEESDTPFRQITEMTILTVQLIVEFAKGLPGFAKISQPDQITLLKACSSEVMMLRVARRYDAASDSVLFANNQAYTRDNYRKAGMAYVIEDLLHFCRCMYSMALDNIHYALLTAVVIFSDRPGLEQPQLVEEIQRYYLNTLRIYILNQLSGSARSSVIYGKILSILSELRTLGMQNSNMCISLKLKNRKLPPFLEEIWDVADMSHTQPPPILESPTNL
T1 sequence (O76202 1-472 partner): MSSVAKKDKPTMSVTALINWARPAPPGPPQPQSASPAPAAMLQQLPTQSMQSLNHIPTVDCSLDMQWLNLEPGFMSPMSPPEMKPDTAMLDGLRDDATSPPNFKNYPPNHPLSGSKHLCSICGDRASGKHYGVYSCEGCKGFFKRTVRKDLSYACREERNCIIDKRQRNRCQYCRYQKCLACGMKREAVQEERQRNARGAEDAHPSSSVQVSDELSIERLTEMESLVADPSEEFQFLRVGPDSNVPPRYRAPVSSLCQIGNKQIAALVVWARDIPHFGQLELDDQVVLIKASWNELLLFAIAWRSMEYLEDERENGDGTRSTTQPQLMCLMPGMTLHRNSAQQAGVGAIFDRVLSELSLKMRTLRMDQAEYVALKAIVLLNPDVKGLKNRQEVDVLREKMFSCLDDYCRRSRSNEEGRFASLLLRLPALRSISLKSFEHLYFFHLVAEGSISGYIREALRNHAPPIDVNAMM

DmEcR/DmUSP = target: T2, DmEcR/DmUSP (Drosophila melanogaster, UniProt P34021); experiment: UV-irradiation of receptor complex with ligand, then [3H]ponasterone A binding; settings: ligand 100 nM, 350 nm for 20 min, [3H]ponA 2.55 nM
T2 sequence (P34021 1-878): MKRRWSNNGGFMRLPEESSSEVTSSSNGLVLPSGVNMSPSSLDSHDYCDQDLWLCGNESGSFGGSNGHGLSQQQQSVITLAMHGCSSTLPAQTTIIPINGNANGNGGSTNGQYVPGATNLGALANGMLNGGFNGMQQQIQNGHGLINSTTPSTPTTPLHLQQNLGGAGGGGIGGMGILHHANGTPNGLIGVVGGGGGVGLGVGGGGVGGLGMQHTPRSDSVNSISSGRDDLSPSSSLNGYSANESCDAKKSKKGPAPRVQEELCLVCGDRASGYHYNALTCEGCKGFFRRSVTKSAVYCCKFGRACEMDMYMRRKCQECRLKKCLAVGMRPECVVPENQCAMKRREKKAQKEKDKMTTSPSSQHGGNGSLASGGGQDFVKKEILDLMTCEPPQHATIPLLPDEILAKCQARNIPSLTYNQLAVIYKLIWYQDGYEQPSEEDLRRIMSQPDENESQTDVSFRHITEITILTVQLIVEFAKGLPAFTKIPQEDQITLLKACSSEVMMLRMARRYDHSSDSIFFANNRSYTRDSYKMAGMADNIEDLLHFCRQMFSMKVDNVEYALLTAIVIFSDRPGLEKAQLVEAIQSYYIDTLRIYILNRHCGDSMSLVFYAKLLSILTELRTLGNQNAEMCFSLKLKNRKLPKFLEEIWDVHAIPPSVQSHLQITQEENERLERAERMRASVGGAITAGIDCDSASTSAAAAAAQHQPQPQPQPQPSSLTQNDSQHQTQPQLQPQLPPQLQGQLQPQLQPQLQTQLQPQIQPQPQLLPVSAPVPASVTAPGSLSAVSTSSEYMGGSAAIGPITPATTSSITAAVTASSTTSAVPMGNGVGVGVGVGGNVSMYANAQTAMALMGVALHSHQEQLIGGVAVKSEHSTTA
T2 sequence (P20153 1-508 partner): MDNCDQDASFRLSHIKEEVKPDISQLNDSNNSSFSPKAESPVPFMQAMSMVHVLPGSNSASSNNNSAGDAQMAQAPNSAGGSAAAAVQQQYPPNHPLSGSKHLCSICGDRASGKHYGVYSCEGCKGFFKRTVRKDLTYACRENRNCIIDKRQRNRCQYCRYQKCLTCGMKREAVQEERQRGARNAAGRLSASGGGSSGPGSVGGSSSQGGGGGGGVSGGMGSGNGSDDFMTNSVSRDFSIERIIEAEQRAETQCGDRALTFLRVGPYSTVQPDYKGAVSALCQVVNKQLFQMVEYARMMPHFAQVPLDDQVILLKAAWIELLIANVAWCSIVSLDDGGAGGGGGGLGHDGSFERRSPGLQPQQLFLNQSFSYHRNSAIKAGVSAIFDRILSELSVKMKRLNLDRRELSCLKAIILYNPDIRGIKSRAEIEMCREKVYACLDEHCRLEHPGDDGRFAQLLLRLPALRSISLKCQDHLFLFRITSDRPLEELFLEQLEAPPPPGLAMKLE
Method in brief: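 Crude extracts of bacterially expressed DmEcR/DmUSP were incubated with 100 nM ligand at 7°C for 16 h to equilibrium. Samples were irradiated in quartz tubes on a merry-go-round at 350 nm for 20 min, with non-irradiated controls. Unbound steroid was stripped with fatty-acid-free BSA plus dextran-coated charcoal (10 mM Tris/HCl, pH 7.2), 5 min ice-cold, then spun at 13,000 × g. Supernatant was equilibrated with 2.55 nM [3H]ponA at 7°C, DCC-stripped again, and scintillation-counted. Duplicates.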

SMILES: CC(C)(O)CC[C@@H](O)[C@](C)(O)[C@H]1CC[C@@]2(O)C3=CC(=O)[C@@H]4C[C@@H](O)[C@@H](O)C[C@]4(C)[C@H]3CC[C@]12C [compound 1, 20-hydroxyecdysone]
- binding capacity for [3H]ponasterone A after irradiation with ligand (in words) (CfEcR/CfUSP; listed as 20E): no blocking
- binding capacity for [3H]ponasterone A after irradiation with ligand (in words) (DmEcR/DmUSP; listed as 20E): no blocking

SMILES: CC(C)CC[C@@H](O)[C@](C)(O)[C@H]1CC[C@@]2(O)C3=CC(=O)[C@@H]4C[C@@H](O)[C@@H](O)C[C@]4(C)C3=CC[C@]12C [compound 5, dacryhainansterone]
- binding capacity for [3H]ponasterone A after irradiation with ligand (in words) (CfEcR/CfUSP): significantly reduced
- binding capacity for [3H]ponasterone A after irradiation with ligand (in words) (DmEcR/DmUSP): significantly reduced
